pIC50: −log10 of the molar value.
Assays:
Format in all cases: functional, cell-based
[1] = Cytotoxicity against human SUM159 cells assessed as cell viability after 72 hrs by CCK cell proliferation assay; conditions: SUM-159-PT
Outline: (§1)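 Cells plated at 3,000–5,000 per well; dosing began 24 h after plating, using a rising concentration series. After 72 h, cell counting kit reagent added and incubation continued 1–4 h. Viable cells read as OD at 450 nm. Inhibition rate = (1 − OD treated/OD control) × 100%. Wells in triplicate, each compound tested three times; IC50 is the mean of three independent experiments.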

MCF7 = assay: Cytotoxicity against human MCF7 cells assessed as cell viability after 72 hrs by CCK cell proliferation assay; conditions: MCF7, 72 h; outline: as §1
[2] = Cytotoxicity against human HL60 cells assessed as cell viability after 72 hrs by CCK cell proliferation assay; conditions: HL-60, 72 h; outline: as §1
C6 = assay: Cytotoxicity against rat C6 cells assessed as cell viability after 72 hrs by CCK cell proliferation assay; conditions: C6, 72 h; outline: as §1

Compound	pIC50 [1]	pIC50 (MCF7)	pIC50 [2]	pIC50 (C6)
C=C1C(=O)O[C@H]2[C@@H]1CC/C(C)=C\CC[C@@]1(C)O[C@@H]21	5.46	4.89	5.38	4.38
C=C1C(=O)O[C@H]2[C@@H]1CC/C(C)=C/CC[C@@]1(C)O[C@@H]21	4.91	4.75	5.54	4.62
C=C1C(=O)O[C@@H]2C3O[C@]3(C)CC/C=C(\C)CC[C@@H]12 (stereo partly specified)	4.99	5.16	5.60	5.18
C=C1C(=O)O[C@H]2[C@H]1CC/C(C)=C\CC[C@@]1(C)O[C@@H]21	5.11	5.23	5.92	5.41

Reference: ChEMBL document CHEMBL3351257, “Total syntheses of parthenolide and its analogues with macrocyclic stereocontrol” (J Med Chem, 2014)
